Assay results collected from several papers.
Compare with care: the assays were run in different laboratories.
Cell line: THP-1

The IC50 of `CCn1c(-c2nnc(NC(=O)c3cc4c([nH]c5ccccc54)c(-c4ccc(C)cc4)n3)s2)cc2ccccc21` is reported as 38.9 µM (cell growth or viability, MTT; 72 h).
For `O=C(/C=C/C=C/c1ccc2c(c1)OCO2)N1CCCCC1`, the IC50 was greater than 50 µg/mL (cell growth or viability, MTT; 48 h).
With `COc1ccc(-c2nc(C(=O)Nc3nnc(-c4cc5ccccc5[nH]4)s3)cc3c2[nH]c2ccccc23)cc1` the IC50 was 3.18 µM (cell growth or viability, MTT; 72 h).
With `CC(C)(C)c1ccc(S(=O)(=O)/C=C/C#N)cc1` the IC50 was 0.74 µM (TNF-α release, inhibitor; 17 h, LPS-stimulated).
For `Cn1c(-c2nnc(NC(=O)c3cc4c([nH]c5ccccc54)c(-c4ccc(F)cc4)n3)s2)cc2ccccc21`, the IC50 was 32.8 µM (cell growth or viability, MTT; 72 h).
The IC50 of `Nc1nc(Nc2ccc3c(c2)CC[C@@H](N2CCCC2)CC3)nn1-c1cc2c(nn1)-c1ccccc1CCC2` is reported as 2.54 µM (cell growth or viability, trypan blue; 72 h).
The IC50 of `O=C(Nc1nc2ccccc2n1CCN1CCOCC1)c1cccc([N+](=O)[O-])c1` is reported as 1.12 µM (TNF-α release, inhibitor; 17 h, LPS-stimulated).
`O=[N+]([O-])c1c[nH]nc1-c1nc(-c2ccc3oc4ccccc4c3c2)no1` has an IC50 of 9.8 µg/mL (cell growth or viability, LDH; 24 h).
For `O=C(O)c1ccc(CN2CCC(CN[C@@H]3C[C@H]3c3ccccc3)CC2)cc1`, the IC50 was greater than 50 µM (cell growth or viability, MTS; 6 days).
`Cl.NCc1ccc(-c2nc(-c3ccc(Oc4ccc(C(F)(F)F)cc4)cc3)no2)cc1` has an IC50 of 4.4 µg/mL (cell growth or viability, LDH; 24 h).
The IC50 of `COc1cccc2c1C(=O)c1c(O)c3c(c(O)c1C2=O)C[C@@](O)(C(=O)CO)C[C@@H]3O[C@H]1C[C@H](N)[C@H](O)[C@H](C)O1` is reported as 3.25 µM (cell growth or viability, MTT; 72 h).
`Cc1ccc(S(=O)(=O)/C=C/C#N)cc1` has an IC50 of 1.22 µM (TNF-α release, inhibitor; 17 h, LPS-stimulated).
`CC[C@@H](C)[C@H](N)C(=O)N1Cc2ccccc2C1` has an IC50 of 2.5 µM (cell growth or viability, ATP luminescence; 48 h).
`O=C(Nc1nnc(-c2cc3ccccc3[nH]2)s1)c1cc2c([nH]c3ccccc32)c(-c2ccccc2)n1` gave an IC50 of 3.57 µM (cell growth or viability, MTT; 72 h).
`NCCc1c[nH]cn1` has an IC50 of 1.89 µM (TNF-α release, inhibitor; 17 h, LPS-stimulated).
The IC50 of `Cn1c(-c2nnc(NC(=O)c3cc4c([nH]c5ccccc54)c(-c4ccccc4)n3)s2)cc2ccccc21` is reported as 14.2 µM (cell growth or viability, MTT; 72 h).
With `CCC(NC(C)C)C(O)c1ccc(O)c(O)c1` (centres unmarked) the IC50 was 2.07 µM (TNF-α release, inhibitor; 17 h, LPS-stimulated).
For `COc1cc2nccc(Oc3ccc(NC(=O)C4(C(=O)Nc5ccc(F)cc5)CC4)cc3)c2cc1OC`, the IC50 was 2.92 µM (cell growth or viability, trypan blue; 72 h).
`CC(C)(C)NCC(O)c1cc(O)cc(O)c1` (centres unmarked) has an IC50 of 2.18 µM (TNF-α release, inhibitor; 17 h, LPS-stimulated).
With `CC(C)[C@H](N)C(=O)N1CCC[C@H]1B(O)O` the IC50 was 0.206 µM (cell growth or viability, ATP luminescence; 48 h).
